Measured values published in PMC3640569 (Food biophysics, 2012).
Values after ≈ are worked out from the molar mass of the structure shown. Values joined by “and” are separate entries in the source; they are usually repeats but may differ in a detail not shown here. Equal entries are not always repeated. “Also recorded” adds a separate entry of the source. Values belong to the compound of their own block, whether it stands above or below them.

Columns and labels:
Theoretical prediction = test: Theoretical prediction
In short: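 Calculated, not measured: maximum PMF dissolvable in the oil-water system at equilibrium was derived with a mass-balance equation (Eq. 1). Inputs were the masses of solute, oil and water and the experimentally measured saturation concentrations of PMF in each carrier oil (thermal quenching) and in buffer (solvent injection), assuming oil-water partitioning.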

[1] = Solubility of PMF in simulated small intestinal fluids; assay type: physicochemical; details: 0.05 % PVA or HPMC in SSIF
In short: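 PMF in DMSO was mixed with buffer, fasted SSIF or fed SSIF (150 mM NaCl, 10 mM CaCl₂, 15 mg/mL bile, 2.4 mg/mL lipase), with or without 0.05 % PVA or HPMC. Samples were stirred constantly for 72 h at 37 °C and centrifuged to remove crystals. Soluble PMF in the supernatant was measured by UV-vis at 330 nm.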

[2] = Oil-water partition coefficient estimated from saturation concentrations; assay type: physicochemical
In vitro digestion model = assay type: in vitro ADME; details: 20 wt% MCT nanoemulsion, 2.8 mM PMF, Fa-SSIF
In short: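 A nanoemulsion (20 wt% MCT, 2 wt% Tween 20, 2.8 mM PMF) was added to fasted SSIF (100 mM NaCl, 5 mM CaCl₂, 5 mg/mL bile extract, 0.6 mg/mL lipase, 5 mM phosphate). It was equilibrated 10 min to 37 °C at pH 7.00, and lipolysis was started with pancreatic extract. pH was held by pH-stat with 2 M NaOH. Timed samples were stopped with 4-BBBA and centrifuged (4000 rpm, 30 min, RT). The supernatant micelle phase was diluted 1:10 in DMSO and read at 330 nm. Done in triplicate.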

[3] = Encapsulation of PMF in oil-in-water nanoemulsions; assay type: physicochemical
In short: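 Oil phase was 1 wt% PMF dissolved in MCT at 90–100 °C. Aqueous phase was 2 wt% Tween 20 in 5 mM phosphate, pH 7.0. Both were kept above 50 °C, blended 2 min, then given five microfluidizer passes at 12,000 psi. Oil content was 2.5–20 % at a PMF:oil ratio of 1:100 (initial 0.56–5.6 mM). After storage, dispersed and total PMF (remixed sample) were measured by UV-vis at 330 nm.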

[4] = Organic phase solubility of PMF; assay type: physicochemical
In short: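 Thermal quenching: weighed PMF was stirred into MCT or LCT (corn oil) for 1 h at 90–100 °C, cooled to 25 °C and held up to 72 h. Crystals were inspected visually and by optical microscopy. Saturation concentration was the mean of four measurements at the highest PMF loadings.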

[5] = cited from earlier work
[6] = Aqueous phase solubility of PMF; assay type: physicochemical
In short: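 Solvent injection: 1 % PMF in DMSO was injected into aqueous solutions of water-soluble polymers (0–5 %) or polymer-free buffer, giving a final 56 µM PMF. Mixtures were stirred at 120 rpm for 72 h at 25 °C, then centrifuged (4000 rpm, 15 min) to remove crystals. Supernatant PMF was read by UV-vis at 330 nm against a calibration curve. Runs were done in duplicate or triplicate and reported as mean ± SD.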

[7] = rat, 2 to 9 mg per day in a 71 kcal per day diet; cited from earlier work

soluble PMF at saturation predicted using Eq. 1 (Theoretical prediction; 2.5 % fat MCT nanoemulsion): 0.15 mM
soluble PMF at saturation predicted using Eq. 1 (Theoretical prediction; 5 % fat MCT nanoemulsion): 0.31 mM
soluble PMF at saturation predicted using Eq. 1 (Theoretical prediction; 10 % fat MCT nanoemulsion): 0.61 mM
soluble PMF at saturation predicted using Eq. 1 (Theoretical prediction; 20 % fat MCT nanoemulsion): 1.22 mM
saturation concentration calculated using Eq. 1 (Theoretical prediction; 20 wt% LCT nanoemulsion): 0.84 mM
effect of water-soluble polymers on solubility in SSIFs [1]: little influence
oil-water partition coefficient KOW (=CSO*/CSW*) ([2]; LCT / buffer): about 4,520
oil-water partition coefficient KOW (=CSO*/CSW*) ([2]; MCT / buffer): ~6,560
concentration of PMF in the micelle phase (In vitro digestion model; after 3 min digestion): around 3 µM
concentration of PMF in the micelle phase (In vitro digestion model; after 120 min digestion): around 16 µM
encapsulation efficiency ([3]; 2.5 % fat (MCT), 20 days storage): 21%
encapsulated PMF in nanoemulsion ([3]; 2.5 % fat (MCT), initial 0.56 mM PMF, 20 days storage): ≈ 0.12 mM
encapsulation efficiency ([3]; 5 % fat (MCT), 20 days storage): 21%
encapsulated PMF in nanoemulsion ([3]; 5 % fat (MCT), initial 1.4 mM PMF, 20 days storage): ~0.29 mM
encapsulation efficiency ([3]; 10 % fat (MCT), 20 days storage): 20%
encapsulated PMF in nanoemulsion ([3]; 10 % fat (MCT), initial 2.8 mM PMF, 20 days storage): ~0.55 mM
encapsulation efficiency ([3]; 20 % fat (MCT), 20 days storage): 42%
encapsulated PMF in nanoemulsion ([3]; 20 % fat (MCT), initial 5.6 mM PMF, 20 days storage): ~2.33 mM
encapsulation efficiency ([3]; 20 wt% LCT, initial PMF 5.6 mM, 72 h): around 48%
encapsulation efficiency ([3]; 20 wt% MCT, initial PMF 5.6 mM, 72 h): ~69%
encapsulation efficiency ([3]; 20 wt% oil (LCT or MCT), initial PMF 0.56, 1.4 and 2.8 mM, 72 h): 75 to 100%
saturation concentration in the oil phase (CSO*) ([4]; LCT): around 1.55 mg/mL
saturation concentration in the oil phase (CSO*) ([4]; LCT (corn oil), 25 °C, 72 h storage): 4.2 mM and 4.2 ± 0.4 mM
saturation concentration in the oil phase (CSO*) ([4]; MCT): ~2.2 mg/mL
solubility at 72 h ([4]; oil phases (LCT, MCT), 25 °C, oil or lipid, thermodynamic from solid): 4 to 6 mM (≈ 1430 to 2150 µg/mL)
PMF solubilized per 100 g of solution ([6]; 0.5 % HPMC aqueous phase): about 0.36 mg per 100 g
increase in PMF concentration in aqueous phase by water-soluble polymers ([6]; certain types and amounts of polymer (HPMC, PVA)): ~10 fold
saturation concentration in water / buffer solution ([6]; no polymer, 25 °C, 72 h): 0.93 µM and ≈ 0.93 µM
solubility kinetic at 72 h ([6]; pure buffer solution, 25 °C, aqueous buffer, kinetic from dmso stock): 0.33 µg/mL (≈ 0.921 µM)
Compound: COc1ccc(-c2cc(=O)c3c(O)c(OC)c(OC)c(OC)c3o2)cc1 [PMF, 5-hydroxy-6,7,8,4'-tetramethoxy-flavone]
reported saturation level in pure water [5]: ≈ 0.9 µM
effect of polymer on aqueous solubility ([6]; polyethylene glycol (PEG)): ineffective at increasing solubility; also recorded: little effect
effect of polymer on aqueous solubility ([6]; β-cyclodextrin (CD)): ineffective at increasing solubility; also recorded: little effect

Compound: COc1ccc(-c2cc(=O)c3c(OC)c(OC)c(OC)c(OC)c3o2)cc1OC [nobiletin]
anti-carcinogenic effect [7]: significant anti-carcinogenic effect
